Results taken from ChEMBL document CHEMBL3525903 (Drug Metab Dispos, 2013).

Columns and labels:
[1] = Protein binding in plasma (unknown origin); format: ADME, cell-free; conditions: read-out: PPB (converted)
[2] = system: P-glycoprotein; test: Permeability assessed as human P-glycoprotein-mediated of transport of basolateral to apical side expressed in pig LLC-PK1 cells by Transwell experiment/liquid scintillation counting; format: ADME, cell-based
[3] = target: T1, Solute carrier family 22 member 6 (Homo sapiens, UniProt Q4U2R8); test: Inhibition of OAT1 (unknown origin) expressed in HEK293 cells assessed as reduction of [3H]PAH substrate uptake at 100 uM by liquid scintillation counting; format: ADME, cell-based; conditions: hek293, 100 µM
T1 sequence (Q4U2R8 whole entry): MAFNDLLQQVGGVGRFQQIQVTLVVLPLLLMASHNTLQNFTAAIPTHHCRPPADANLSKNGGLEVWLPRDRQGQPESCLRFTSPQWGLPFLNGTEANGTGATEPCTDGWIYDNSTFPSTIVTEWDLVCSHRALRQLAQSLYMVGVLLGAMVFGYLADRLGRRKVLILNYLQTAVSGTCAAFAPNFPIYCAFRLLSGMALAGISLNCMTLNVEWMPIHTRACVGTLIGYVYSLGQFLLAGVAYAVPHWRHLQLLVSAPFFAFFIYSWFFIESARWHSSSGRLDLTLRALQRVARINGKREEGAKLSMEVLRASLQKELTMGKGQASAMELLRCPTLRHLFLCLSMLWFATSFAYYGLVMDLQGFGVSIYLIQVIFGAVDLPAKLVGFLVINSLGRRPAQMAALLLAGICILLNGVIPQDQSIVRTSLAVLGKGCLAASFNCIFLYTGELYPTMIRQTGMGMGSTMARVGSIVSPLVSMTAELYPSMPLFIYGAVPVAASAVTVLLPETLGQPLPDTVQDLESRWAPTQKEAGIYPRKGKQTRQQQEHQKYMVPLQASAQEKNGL
Outline: (§1)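 HEK293 cells transiently transfected with OAT, OATP or OCT plasmid (FuGENE6; 24 h, then 24 h more with sodium butyrate), or stable OCTN1/OCTN2 lines; vector-transfected cells as control. Washed, preincubated 15–60 min at 37 °C in modified Krebs-Henseleit/25 mM HEPES buffer. Uptake of radiolabelled substrate, 100 µM inhibitor. Cells lysed in NaOH and counted by scintillation; counts normalised to medium radioactivity and Lowry protein; vector uptake subtracted.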

[4] = Maximal inhibition of human P-glycoprotein expressed in pig LLC-PK1 cells assessed as reduction of [3H]digoxin substrate transport at 100 uM by liquid scintillation counting; format: ADME, cell-based; conditions: llc-pk1, 100 µM
Outline: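 P-gp-expressing and parental LLC-PK1 monolayers were grown on transwell inserts for 6–7 days to confluence and switched to serum-free M199 1 h before assay. [3H]digoxin was given apical-to-basal or basal-to-apical, with inhibitor in both chambers, at 37 °C, solvent ≤0.5%. Receiver samples were scintillation-counted and Papp taken from the linear phase. Results are % of control BtoA transport, mean ± S.D., n≥3.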

[5] = target: T2, Solute carrier organic anion transporter family member 1B1 (Homo sapiens, UniProt Q9Y6L6); test: Inhibition of OATP1B1 (unknown origin) expressed in HEK293 cells assessed as reduction of [3H]E217betaG substrate uptake by liquid scintillation counting; format: ADME, cell-based
T2 sequence (Q9Y6L6 whole entry): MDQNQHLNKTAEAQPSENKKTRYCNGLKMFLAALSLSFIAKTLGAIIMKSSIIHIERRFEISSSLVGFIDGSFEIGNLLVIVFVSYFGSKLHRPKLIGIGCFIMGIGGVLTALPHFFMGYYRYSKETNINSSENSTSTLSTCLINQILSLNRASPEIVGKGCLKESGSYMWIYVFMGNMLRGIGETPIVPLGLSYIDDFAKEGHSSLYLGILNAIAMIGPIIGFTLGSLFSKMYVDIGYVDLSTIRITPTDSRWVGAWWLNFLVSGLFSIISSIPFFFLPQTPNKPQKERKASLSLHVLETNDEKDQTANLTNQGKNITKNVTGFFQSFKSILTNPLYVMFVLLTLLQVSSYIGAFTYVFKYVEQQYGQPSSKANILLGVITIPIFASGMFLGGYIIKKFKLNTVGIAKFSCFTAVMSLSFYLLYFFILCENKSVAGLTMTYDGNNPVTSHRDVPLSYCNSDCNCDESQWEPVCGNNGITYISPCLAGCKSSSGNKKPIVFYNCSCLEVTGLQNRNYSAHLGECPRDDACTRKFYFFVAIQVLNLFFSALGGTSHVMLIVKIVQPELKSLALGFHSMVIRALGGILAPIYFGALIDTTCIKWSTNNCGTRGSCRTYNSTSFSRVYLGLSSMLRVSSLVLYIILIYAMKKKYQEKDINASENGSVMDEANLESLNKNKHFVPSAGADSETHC

[6] = target: T3, OCTN2 (Homo sapiens, UniProt O76082); test: Inhibition of OCTN2 (unknown origin) expressed in HEK293 cells assessed as reduction of [3H]carnitine substrate uptake at 100 uM by liquid scintillation counting; format: cell-based; conditions: HEK293 cells expressing OCTN2, probe [3H]carnitine; outline: as §1
T3 sequence (O76082 whole entry): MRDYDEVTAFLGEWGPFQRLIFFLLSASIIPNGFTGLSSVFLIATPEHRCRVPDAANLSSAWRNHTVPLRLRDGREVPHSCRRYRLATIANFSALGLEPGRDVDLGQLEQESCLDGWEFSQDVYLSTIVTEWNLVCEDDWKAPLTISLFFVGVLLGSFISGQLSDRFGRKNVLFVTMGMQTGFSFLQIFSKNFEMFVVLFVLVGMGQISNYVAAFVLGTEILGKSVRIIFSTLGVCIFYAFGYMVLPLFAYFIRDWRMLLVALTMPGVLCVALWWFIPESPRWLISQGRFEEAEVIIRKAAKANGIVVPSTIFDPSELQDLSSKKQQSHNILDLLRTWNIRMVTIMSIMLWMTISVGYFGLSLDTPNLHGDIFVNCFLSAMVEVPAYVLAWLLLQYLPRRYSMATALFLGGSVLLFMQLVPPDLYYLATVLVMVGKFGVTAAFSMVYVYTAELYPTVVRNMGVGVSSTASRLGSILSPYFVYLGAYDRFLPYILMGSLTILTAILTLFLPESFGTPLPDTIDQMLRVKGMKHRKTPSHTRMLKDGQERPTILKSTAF

[7] = target: T2, Solute carrier organic anion transporter family member 1B1; test: Inhibition of OATP1B1 (unknown origin) expressed in HEK293 cells assessed as reduction of [3H]E217betaG substrate uptake at 100 uM by liquid scintillation counting; format: ADME, cell-based; conditions: hek293, 100 µM; outline: as §1

For `CC#CCn1c(N2CCC[C@@H](N)C2)nc2c1c(=O)n(Cc1nc(C)c3ccccc3n1)c(=O)n2C` [LINAGLIPTIN], the fraction unbound [1] was 0.2, the Km [2] was 154 µM and the “inhibition (INH)” value [3] was 1.07%. For the same compound, the “inhibition (INH)” value [4] was “Active”, the IC50 [5] was > 100 µM and the inhibition at 100 µM [6] was 15.5%. For the same compound, the “inhibition (INH)” value [7] was 35.5%.
